# Compound activity deposited in PubChem by several laboratories.
# sdo1 growth = growth rescue of sdo1-depleted yeast, primary screen, S. cerevisiae, bone marrow failure model; S. cerevisiae sdo1-depleted JHY4D growth rescue, OD600 30 h; active compounds read high; pdr5 snq2 efflux-pump mutant strain; z-score at 10 µM; actives 0.21% (n = 140,000);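 active = z-score above 3 at both the 24 hr and the 30 hr optical density reads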;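 also: z-score against mean and SD of all compound wells on the same plate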
# L929 necroptosis = inhibitors of zVAD-triggered necroptosis, primary screen, L929 cells. L929 zVAD necroptosis rescue, ATP luminescence, 24 h; with zVAD 60 µM. viability rescue, % at 10 µM. actives 0.38% (n = 220,000). AID 1377, 2008;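 active = activation, scaled between plate controls, above about 75%, limit read from the data; inactive = activation under that limit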;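 also: 0% = zVAD with DMSO and 100% = DMSO alone without zVAD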
# Rad51 HR inh = human RAD51 strand exchange inhibitors, primary screen, biochemical, fluorescence | DNA repair protein RAD51 homolog 1 (Homo sapiens), Q06609 | hRad51 DNA strand exchange, fluorescence dequenching | inhibition, % at 10 µM | actives 0.085% (n = 200,000) | AID 1385, 2008;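 active = inhibition above 40% at the single screening dose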;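 also: 0% = DMSO control wells and 100% = blanks with heterologous ssDNA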
# Target sequence (Q06609 whole entry, looked up): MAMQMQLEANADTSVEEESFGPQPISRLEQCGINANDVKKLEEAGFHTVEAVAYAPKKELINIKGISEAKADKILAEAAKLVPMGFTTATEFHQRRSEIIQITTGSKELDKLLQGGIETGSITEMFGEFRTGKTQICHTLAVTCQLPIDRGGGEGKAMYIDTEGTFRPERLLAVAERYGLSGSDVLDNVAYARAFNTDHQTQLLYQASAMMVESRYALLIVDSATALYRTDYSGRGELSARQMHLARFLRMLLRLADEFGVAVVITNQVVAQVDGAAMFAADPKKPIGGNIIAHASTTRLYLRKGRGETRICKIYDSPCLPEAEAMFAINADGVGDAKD
#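 Material: hRad51 filaments on single-stranded DNA; Reagent: Donor/quencher-labelled 47-bp dsDNA substrate; Compound: 10 µM final, single point; Schedule: 37 °C 15-min filament assembly, 30-min compound preincubation, 15-min exchange; Technique: FRET fluorescence, excitation 485 nm, emission 520 nm; Benchmarks: control wells and blank wells on each plate.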
# TNF death inh = inhibitors of TNF-alpha triggered necroptosis, primary screen, cell-based, Jurkat FADD-/-, single concentration. Jurkat FADD-/- TNF necroptosis rescue, ATP luminescence, 24 h; 0 = TNF only, 100 = no-TNF cells. activation (protection from cell death), % at 10 µM. actives 0.068% (n = 220,000). AID 463075, 2010;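 active = activation, meaning protection from cell death, of at least 50% relative to plate controls; inactive = activation below 50%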;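 also: necroptosis triggered by 40 ng/mL TNF-alpha added together with compound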
# zVAD necrop conf = inhibitors of zVAD-triggered necroptosis in L929, confirmation, L929 cells, duplicate runs. shares compounds with L929 necroptosis. L929 zVAD-induced necroptosis rescue, ATP luminescence, 24 h. activation (protection from necroptosis), % at 10 µM. actives 16% (n = 760). AID 463117, 2010;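 active = mean protection from necroptosis of at least 50% over duplicate tests; inactive = mean protection below 50%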;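 also: 0% = cells with zVAD alone and 100% = vehicle cells without zVAD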
# The depositor's hits bear a star; · = no result given. Most compounds without a hit are left out; they make up all but 0.64% or so of the library.
SMILES,sdo1 growth,L929 necroptosis,Rad51 HR inh,TNF death inh,zVAD necrop conf
Oc1ccccc1N=Cc1c(O)ccc2oc3c(c12)CCCC3,·,75.2*,-42.6,-21.8,2.2
CC(C)NC(=O)C1(O)c2ccccc2NC(=O)N1c1ccc(Cl)c(Cl)c1 (stereo not drawn),-0.3,0.8,-2.7,2.8,·
CC(C)CNc1nc(SCC(=O)Nc2ccccc2)nc(N2CCOCC2)n1,·,3.9,6.3,1.6,·
Cc1ccc(NC(=O)CSc2nnnn2-c2ccc3c(c2)OCO3)cc1C,-1.13,79.0*,-4.0,5.3,74.2*
COc1cc(C)c(Cl)cc1S(=O)(=O)N(C)C,0.43,0.9,10.6,-1.6,·
O=C(NCc1cccnc1)C1CC(=O)N(CCc2ccccc2)C1 (stereo not drawn),0.37,0.4,-1.8,-0.3,·
CSc1nn(-c2ccc(C(=O)OC(C(=O)NC(N)=O)C(C)C)cc2)c(=S)s1 (stereo not drawn),·,9.7,2.3,-0.1,·
Oc1ccc(-c2csc(Nc3ncccn3)n2)c(O)c1,·,81.3*,9.6,9.4,48.1
CN1CCN(c2cc(=O)n(C3CCCCC3)c(=O)[nH]2)CC1,0.22,-0.8,-3.1,0.3,·
CCN(CC)CCCNC(=O)CC1Sc2ccccc2NC1=O (stereo not drawn),0.16,0.2,-4.3,-1.4,·
Oc1ccc(-c2csc(Nc3ncccn3)n2)cc1O,·,79.2*,13.4,22.4,60.2*
COc1ccccc1C(=O)n1nc(-c2cccnc2)nc1NCc1ccccc1,·,76.9*,10.9,0.9,15.8
Cc1[nH]n(-c2ccccc2)c(=O)c1C=NC1CCCCC1,·,75.1*,11.4,2.6,1.1
Cn1nc(N)c2c(-c3ccc(Cl)cc3)c(C#N)c(N)nc21,3.32,81.3*,4.7,1.5,37.5
Cc1cc(NC(=O)c2cccc(Oc3ccccc3)c2)n[nH]1,·,78.0*,5.4,13.1,5.1
NC(=O)COc1ccc2oc(-c3ccccc3)cc(=O)c2c1,·,81.2*,-11.2,-1.5,26.2
CCOC(=O)c1c(NC(=O)c2csc(C)c2)sc(C(C)=O)c1C,·,-0.2,·,-1.1,·
CC(C)C(=O)n1nc(-c2cccnc2)nc1NCc1ccc(F)cc1,·,30.2,·,3.3,·
CCOC(=O)C1(CCc2ccccc2)CCN(C(=O)C2CCOCC2)CC1,·,-0.5,·,0.2,·
CCCCN(C)CCCNC(=O)/C=C1\Sc2ccccc2NC1=O,·,75.3*,5.8,4.9,23.5
O=c1cc(N2CCN(c3ccccc3)CC2)[nH]c(=O)n1C1CCCCC1,-0.87,81.2*,8.5,21.3,25.8
N#CCOc1ccc2oc(-c3ccco3)cc(=O)c2c1,·,76.2*,-2.5,-1.6,0.7
COC(=O)[C@@H](NC(=O)NC1CCCc2ccccc21)C(C)C (stereo partly drawn),-0.96,1.9,-6.9,-2.9,·
CC(CCc1ccccc1)N(C)CC(O)c1cccc([N+](=O)[O-])c1 (stereo not drawn),·,0.1,·,6.5,·
Cc1cc(NC(=O)NC(=O)c2cccc(OC(F)(F)C(F)F)c2)n[nH]1,-0.36,0.0,0.1,2.0,·
SMILES,sdo1 growth,L929 necroptosis,Rad51 HR inh,TNF death inh,zVAD necrop conf
CCOC(=O)c1ccc(-n2nc(C(F)(F)F)c3c(C)cc(=O)oc32)cc1,·,0.4,·,-4.0,·
O=C(CSc1nnnn1-c1ccc(O)cc1)Nc1cccc(S(=O)(=O)N2CCCC2)c1,-0.1,88.0*,3.9,2.3,89.2*
O=C(CSc1nncn1-c1ccccc1)Nc1cccc(S(=O)(=O)N2CCCCC2)c1,-0.41,0.3,3.5,1.6,·
CC(=O)N1CCc2c(sc(NC(=O)c3ccc4c(c3)OCCO4)c2C#N)C1,-2.59,1.4,-5.7,-12.4,·
Cc1cn(-c2cc(C(=O)Nc3ccc(C)c(NC(=O)N4CCNC4=O)c3)cc(C(F)(F)F)c2)cn1,·,79.3*,-0.9,1.2,51.2*
O=c1c(Cl)c(Cl)cnn1Cc1nnc(-c2ccccc2Br)o1,·,42.2,0.9,-15.9,·
N#CC(C(=O)c1ccco1)c1ccccn1 (stereo not drawn),0.81,80.7*,5.0,20.4,56.1*
COC(=O)c1ccc(NC(=O)CSC2=NCCN2)cc1,0.91,91.7*,-5.3,-7.7,11.9
NC(=O)c1ccc(-n2nnnc2SCC(=O)Nc2ccc(N3CCOCC3)c(Cl)c2)cc1,0.63,-0.4,·,-0.1,·
Cc1ccc(-c2ccc(=O)n(CC(=O)NCCN(C)C)n2)cc1,0.21,0.0,1.3,-5.5,·
CC(=O)Nc1cccc(-c2csc(Nc3ncccn3)n2)c1,·,79.8*,8.8,6.1,4.6
CCCC(=O)n1nc(-c2cccnc2)nc1NCc1ccc(OC)cc1,·,79.6*,8.0,2.5,0.2
